Measured values from different studies.
Compare with care: the assays were run in different laboratories.
Target: Ephrin type-A receptor 8 (EPHA8, Homo sapiens, UniProt P29322)
Residues used in one study (P29322 1-1005): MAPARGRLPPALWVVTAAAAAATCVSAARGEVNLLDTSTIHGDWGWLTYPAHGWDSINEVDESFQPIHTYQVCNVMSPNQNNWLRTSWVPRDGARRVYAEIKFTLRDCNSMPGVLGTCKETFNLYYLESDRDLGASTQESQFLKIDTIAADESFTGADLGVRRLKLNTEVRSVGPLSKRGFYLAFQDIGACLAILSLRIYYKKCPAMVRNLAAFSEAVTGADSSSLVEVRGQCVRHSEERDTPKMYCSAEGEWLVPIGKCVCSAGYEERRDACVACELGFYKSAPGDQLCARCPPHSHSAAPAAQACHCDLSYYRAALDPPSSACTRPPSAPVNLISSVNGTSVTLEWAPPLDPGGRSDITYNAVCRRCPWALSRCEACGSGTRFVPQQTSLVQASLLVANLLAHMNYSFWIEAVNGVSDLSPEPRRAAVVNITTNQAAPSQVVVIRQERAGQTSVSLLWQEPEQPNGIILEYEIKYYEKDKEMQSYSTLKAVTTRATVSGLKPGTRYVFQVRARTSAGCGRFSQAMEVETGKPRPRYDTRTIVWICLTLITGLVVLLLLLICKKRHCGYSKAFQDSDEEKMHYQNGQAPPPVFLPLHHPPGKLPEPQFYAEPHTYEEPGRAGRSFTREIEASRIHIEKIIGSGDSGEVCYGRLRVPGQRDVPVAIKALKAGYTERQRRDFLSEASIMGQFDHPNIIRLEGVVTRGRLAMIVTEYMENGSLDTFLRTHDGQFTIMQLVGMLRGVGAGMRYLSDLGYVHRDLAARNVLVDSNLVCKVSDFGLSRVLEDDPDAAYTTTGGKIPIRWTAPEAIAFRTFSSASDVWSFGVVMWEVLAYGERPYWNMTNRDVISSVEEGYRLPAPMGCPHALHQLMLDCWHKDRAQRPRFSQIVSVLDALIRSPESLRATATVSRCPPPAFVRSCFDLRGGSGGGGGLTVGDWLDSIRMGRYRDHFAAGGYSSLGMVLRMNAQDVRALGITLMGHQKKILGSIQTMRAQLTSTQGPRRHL

Compound	assay	conditions	endpoint	value
CCN(CC)CCNC(=O)c1c(C)[nH]c(/C=C2\C(=O)Nc3ccc(F)cc32)c1C	cell-free assay	0.5 µM	remaining signal	92.1%
c1ccc(N2CCN(Cc3nc4ccccc4[nH]3)CC2)nc1	cell-free assay, competition with immobilised ligand	1 µM	remaining binding	100%
Clc1ccc(Nc2nnc(Cc3ccncc3)c3ccccc23)cc1	cell-free assay	0.5 µM	remaining signal	100%
Cc1ccc(Nc2nccc(N(C)c3ccc4c(C)n(C)nc4c3)n2)cc1S(N)(=O)=O	enzyme activity, inhibitor	0.3 µM	inhibition	17%
CNC(=O)c1ccc(Nc2ncc(C(F)(F)F)c(NCc3nccnc3N(C)S(C)(=O)=O)n2)cc1	cell-free assay, competition with immobilised ligand	0.1 µM	remaining binding	87%
Cc1cc(NC(=O)c2cccc3cc(-c4cccc5[nH]nc(N)c45)ccc23)ccc1F	enzyme activity, inhibitor	0.1 µM	activity vs control	97%
CNC(=O)c1cc2c(Oc3ccc(NC(=O)C4(C(=O)Nc5ccc(F)cc5)CC4)cc3)ccnc2cc1OC	enzyme activity, inhibitor, radiometric	1 µM	inhibition	102%
Cc1ccc(C(=O)Nc2ccc(CN3CCN(C)CC3)c(C(F)(F)F)c2)cc1C#Cc1cnc2cccnn12	cell-free assay	23.5 nM	remaining signal	0.9%
Cc1cnc(NC2CCOCC2)nc1-n1cnc(C(=O)NC(CN)c2cc(F)cc(Cl)c2)c1 (stereo not drawn)	enzyme activity, inhibitor, radiometric	1 µM	remaining activity	95%
C[C@H](NC(=O)c1cnc2n1[C@](C)(Cc1ccc(C#N)cc1)C(=O)N2c1cc(Cl)c(F)c(Cl)c1)C(=O)NC1(c2ccccn2)CC1	cell-free assay, competition with immobilised ligand	1 µM	remaining binding	100%
CC/C(=N\NC(=O)NCc1cccc(O)c1)c1ccc(O)c(C)c1O	enzyme activity, inhibitor	0.1 µM	inhibition	-0.5%
CC(C)(C)c1nc(-c2cccc(NS(=O)(=O)c3c(F)cccc3F)c2F)c(-c2ccnc(N)n2)s1	enzyme activity, inhibitor, radiometric	1 µM	remaining activity	105%
CCCS(=O)(=O)Nc1ccc(F)c(C(=O)c2c[nH]c3ncc(-c4ccc(Cl)cc4)cc23)c1F	enzyme activity, inhibitor	1 µM	inhibition	< 20%
C[C@@]1(Cc2ccc(C#N)cc2)C(=O)N(c2cc(Cl)cc(Cl)c2)c2ncc(C(=O)NC3(c4nc(C5CCC5)no4)CC3)n21	cell-free assay, competition with immobilised ligand	1 µM	remaining binding	100%
CNC(=O)c1cc(Oc2ccc(NC(=O)Nc3ccc(Cl)c(C(F)(F)F)c3)cc2)ccn1	enzyme activity, inhibitor	10 µM	inhibition	89%
COc1cc2ncnc(Nc3ccc(Oc4ccccc4)cc3C)c2cc1OC	enzyme activity, inhibitor	1 µM	inhibition	21%
O=C1Nc2ccc(Cl)cc2C1=Cc1cc(Cl)c(O)c(Cl)c1	cell-free assay	0.5 µM	remaining signal	91.5%
O=C(NCCCC1CCCCC1)c1ccc(CNC(=O)c2cnn(-c3ccccc3)c2C(F)(F)F)cc1	cell-free assay, competition with immobilised ligand	0.1 µM	remaining binding	95%
O=C(Nc1cnn(-c2csc(C(=O)NC3COC3)c2)c1)Nc1c(F)cccc1Cl	enzyme activity, inhibitor	5 µM	remaining activity	93.8%
O=C(NCc1ncc(C(F)(F)F)cc1Cl)c1ccc2c(c1)C1(CCS(=O)(=O)CC1)[C@@H](C1CC1)N2S(=O)(=O)c1ccc(F)cc1	cell-free assay, competition with immobilised ligand	1 µM	remaining binding	100%
COc1cc(-c2cc(-c3ccc(N4CCNCC4)cc3)cnc2C)cc(OC)c1OC	enzyme activity, inhibitor	1 µM	inhibition	10%
